This is an account of results in ChEMBL document CHEMBL1156906, “Synthesis and structure-activity relationship of botryllamides that block the ABCG2 multidrug transporter” (Bioorg Med Chem Lett, 2010).

Where only a bound is given, the exact number is not on record here.

The term IC50 denotes the midpoint of a concentration-inhibition curve.

The target of the assay is T1, Broad substrate specificity ATP-binding cassette transporter ABCG2 (Homo sapiens, UniProt Q9UNQ0).
T1 sequence (Q9UNQ0 whole entry): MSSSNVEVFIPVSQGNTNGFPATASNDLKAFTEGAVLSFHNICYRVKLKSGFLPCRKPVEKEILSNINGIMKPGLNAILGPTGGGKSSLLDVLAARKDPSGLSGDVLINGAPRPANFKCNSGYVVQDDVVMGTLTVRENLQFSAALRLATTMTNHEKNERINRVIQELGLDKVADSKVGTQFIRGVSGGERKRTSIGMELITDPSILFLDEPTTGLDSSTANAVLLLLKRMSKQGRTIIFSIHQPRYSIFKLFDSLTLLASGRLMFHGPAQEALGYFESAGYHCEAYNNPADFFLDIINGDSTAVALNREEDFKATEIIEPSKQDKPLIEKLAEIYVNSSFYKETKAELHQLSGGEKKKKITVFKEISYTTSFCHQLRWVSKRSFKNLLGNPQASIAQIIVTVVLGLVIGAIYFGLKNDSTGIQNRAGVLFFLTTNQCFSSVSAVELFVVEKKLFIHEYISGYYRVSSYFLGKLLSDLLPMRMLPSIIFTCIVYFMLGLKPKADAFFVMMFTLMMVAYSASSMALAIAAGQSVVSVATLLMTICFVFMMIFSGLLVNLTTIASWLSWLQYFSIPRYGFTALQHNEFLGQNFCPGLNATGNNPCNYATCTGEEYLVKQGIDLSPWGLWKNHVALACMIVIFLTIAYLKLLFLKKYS
In words: Inhibition of ABCG2 expressed in human NCI-H460/MX20 cells assessed as accumulation of ABCG2 substrate pheophorbide-A. Type of assay: cell-based. In short, it runs like this: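 Cell-based assay in cells overexpressing ABCG2, measuring intracellular accumulation of the fluorescent ABCG2 substrate pheophorbide-a. Medium removed and cells washed with PBS before reading intracellular fluorescence. […] IC50 reported ± SD.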

As for `COC(Cc1ccc(O)cc1)C(=O)NCCc1ccc(O)cc1` (configuration not stated), the IC50 is > 100 µM. Regarding `CO/C(=C\c1ccccc1)C(=O)N/C=C/c1ccc(O)cc1`, the IC50 is 15.4 µM. The value for `CO/C(=C\c1ccc(O)cc1)C(=O)NCC(O)c1ccc(O)cc1` (configuration not stated) was > 100 µM; that for `CO/C(=C\c1ccc(O)c(O)c1)C(=O)N/C=C/c1ccc(O)cc1` was 18.8 µM; that for `COC(Cc1ccc(O)cc1)C(=O)N/C=C/c1ccc(O)cc1` (configuration not stated) was > 100 µM. Consider `CO/C(=C\c1ccc(OC)cc1)C(=O)N/C=C/c1ccc(O)cc1`, for which the IC50 came out at 6.4 µM. Take `CO/C(=C\c1ccc(OCc2ccccc2)cc1)C(=O)N/C=C/c1ccc(O)cc1`: the 50% inhibitory concentration (IC50) is > 100 µM. With `O=C(/C=C/c1ccc(O)cc1)N/C=C/c1ccc(O)cc1`, the concentration for half-maximal inhibition (IC50) was > 100 µM. As for `CO/C(=C\c1cc(Br)c(O)c(Br)c1)C(=O)N/C=C/c1ccc(O)cc1`, the concentration for half-maximal inhibition (IC50) worked out at 11.1 µM. Regarding `CO/C(=C\c1ccc(O)cc1)C(=O)O`, the IC50 was > 100 µM. For the compound `CO/C(=C\c1cc(Br)c(O)c(Br)c1)C(=O)N/C=C/c1ccc(OC(C)=O)cc1`, the IC50 is 23.2 µM. Consider `CO/C(=C\c1ccc(O)cc1)C(=O)NCCc1ccc(O)cc1`, for which the IC50 was determined as 25.2 µM.
